Test results published in article PMC10028500 (RSC Advances, 2023).

Tests used:
[1] = tested on: breast (MCF-7) cancer cell line; assay: IC50 by MTT assay, MCF-7; assay type: cell-based; conditions: MCF-7, 48 h
How it was run: (§1)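 Cells were grown in DMEM at 37 °C, 5% CO2, 95% humidity, trypsinised and counted by trypan blue/hemocytometer. 10^4 cells per well were incubated 24 h, then test compound (3.5, 7, 14, 28, 56 μM; four replicates each) was added at ~70% confluence for 48 h. MTT (0.5 mg/mL) ran 4 h, then DMSO 15 min at room temperature, read at 595 nm. IC50 came from viability vs concentration curves.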

[2] = tested on: Liver (HepG2) cancer cell line; assay: IC50 by MTT assay, HepG2; assay type: cell-based; conditions: HepG2, 48 h
How it was run: as §1

HepG2 cells = assay: Flow cytometry analysis of the cell cycle of HepG2; assay type: cell-based; conditions: HepG2, 24 h, around IC50 concentration
How it was run: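 HepG2 cells (ca. 1 × 10^6) were seeded 24 h, then exposed to test compound for 24 h. Cells were harvested with 0.25% trypsin, spun 5 min at 1500 rpm, washed twice in PBS and fixed in 70% ethanol for 4 h at −20 °C. They were taken up in cold PBS with RNase A, stained with propidium iodide for 1 h in the dark and analysed by flow cytometry.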

ct-DNA [3] = conditions: cited from earlier work
ct-DNA [4] = conditions: cited from earlier work; remark: listed apart in the source

N.N.[Cl][Pt][Cl] [Cisplatin]
IC50 [1]: 18.4 ± 2.72 µM | IC50 [2]: 19.7 ± 1.53 µM | cell population in the G1/G0, S and G2/M phases vs control (HepG2 cells): decreases | cell population in the sub-G phase (HepG2 cells; control ca. 1%): 47.3%

[Cl-].[Pt+2].c1ccc(-c2cccc(-c3ccccn3)n2)nc1 [Pt(terpy)Cl]
DNA binding mode (ct-DNA [3]): shifts gradually from the intercalation mode to the covalent binding mode

CC[n+]1c(-c2ccccc2)c2cc(N)ccc2c2ccc(N)cc21 [ethidium bromide]
binding constant (KEB) of ethidium bromide to DNA (ct-DNA [4]): 1 × 10^5
